Measured values published in ChEMBL document CHEMBL4219179, “Small-molecules that bind to the ubiquitin-binding motif of REV1 inhibit REV1 interaction with K164-monoubiquitinated PCNA and suppress DNA damage tolerance” (Bioorg Med Chem, 2018).
The source made the active and inactive calls. No cut-off for these calls is given here.

Legend:
U2OS [1] = assay: Cytotoxicity against human U2OS cells expressing EGFP-tagged REV1 (unknown origin) at 150 uM; format: cell-based
[2] = Inhibition of biotin/Avi-tagged UbPCNA binding to recombinant human N-terminal His-tagged REV1 deletion mutant BRCT/UBM1/UBM2 domain expressed in Escherichia coli BL21(DE3) measured after 1 hr by AlphaScreen assay
Outline: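 AlphaScreen with 200 nM biotin-AviTag-Ub-PCNA (enzymatically K164-ubiquitinated) and 40 nM N-His REV1 in PBS pH 7.4, 0.1% BSA, 0.05% Tween-20, with serial compound dilutions. Ni-chelate acceptor beads added, streptavidin donor beads after 1 h, read 1 h later; dose-response fitted on final concentrations.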

[3] = Solubility of the compound in sodium phosphate buffer at pH 7; format: physicochemical
[4] = target: T1, DNA repair protein REV1 (Homo sapiens) (UniProt Q9UBZ9); assay: Binding affinity to recombinant human REV1 UBM1/UBM2 domain (137 residues) expressed in Escherichia coli BL21(DE3) assessed as increase in NOE peaks at 200 uM by STD NMR spectral analysis
T1 sequence (whole entry): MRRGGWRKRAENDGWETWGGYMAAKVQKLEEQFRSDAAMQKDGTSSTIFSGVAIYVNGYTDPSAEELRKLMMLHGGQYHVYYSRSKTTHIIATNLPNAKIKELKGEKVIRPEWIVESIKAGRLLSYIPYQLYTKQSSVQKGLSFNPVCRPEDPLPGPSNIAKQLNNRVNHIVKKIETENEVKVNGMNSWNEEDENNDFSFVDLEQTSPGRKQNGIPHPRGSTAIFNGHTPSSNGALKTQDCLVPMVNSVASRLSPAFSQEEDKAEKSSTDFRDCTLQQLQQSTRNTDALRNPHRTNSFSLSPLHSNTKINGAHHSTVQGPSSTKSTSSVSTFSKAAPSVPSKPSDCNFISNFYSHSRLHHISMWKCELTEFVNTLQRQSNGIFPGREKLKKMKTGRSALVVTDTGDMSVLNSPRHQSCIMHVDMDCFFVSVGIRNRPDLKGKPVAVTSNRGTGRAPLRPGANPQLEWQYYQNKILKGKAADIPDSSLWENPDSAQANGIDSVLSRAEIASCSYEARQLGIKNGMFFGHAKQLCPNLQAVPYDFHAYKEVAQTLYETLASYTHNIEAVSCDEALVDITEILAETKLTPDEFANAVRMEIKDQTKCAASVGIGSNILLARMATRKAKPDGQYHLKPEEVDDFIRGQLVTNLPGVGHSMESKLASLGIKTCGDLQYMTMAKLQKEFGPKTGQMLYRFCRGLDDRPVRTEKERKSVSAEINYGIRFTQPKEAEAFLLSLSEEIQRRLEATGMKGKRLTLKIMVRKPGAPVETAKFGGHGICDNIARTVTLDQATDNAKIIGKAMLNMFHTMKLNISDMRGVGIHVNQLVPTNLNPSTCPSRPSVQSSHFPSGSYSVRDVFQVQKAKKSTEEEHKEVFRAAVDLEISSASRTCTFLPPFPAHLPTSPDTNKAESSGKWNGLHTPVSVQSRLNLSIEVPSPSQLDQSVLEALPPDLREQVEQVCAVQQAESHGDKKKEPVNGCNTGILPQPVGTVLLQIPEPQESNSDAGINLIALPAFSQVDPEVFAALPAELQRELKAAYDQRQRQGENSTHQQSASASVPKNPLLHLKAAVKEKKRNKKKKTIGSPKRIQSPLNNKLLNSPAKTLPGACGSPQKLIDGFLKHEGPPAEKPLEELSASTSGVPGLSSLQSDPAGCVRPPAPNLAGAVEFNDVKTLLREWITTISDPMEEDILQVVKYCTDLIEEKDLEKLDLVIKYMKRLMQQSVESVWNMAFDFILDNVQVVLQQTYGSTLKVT
Outline: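 STD NMR at 280 K with 10 µM protein and 200 µM compound. Saturation by a train of 30 ms Gaussian pulses for 4 s, on resonance at 0 ppm and off resonance at -40 ppm; 256 on/off FIDs recorded. REV1 UBM1-UBM2 expressed as for REV1 (His-tagged, Ni-NTA), tag removed by […].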

[5] = target: T1, DNA repair protein REV1 (Homo sapiens); assay: Binding affinity to recombinant human REV1 UBM2 domain assessed as chemical shift changes by [1H,15N]-HSQC NMR spectral analysis
Outline: (§1)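 15N-labeled REV1 UBM2 in 20 mM sodium phosphate pH 7.0, 100 mM NaCl, titrated at protein:compound ratios 1:2, 1:4, 1:6, 1:8 and 1:10. 1H and 15N shifts of displaced peaks tracked at each point; weighted average shift δav(NH) = [(δH² + (δN/5)²)/2]^1/2 per backbone amide.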

[6] = target: T1, DNA repair protein REV1 (Homo sapiens); assay: Binding affinity to recombinant human REV1 UBM2 domain assessed as chemical shift perturbations on alpha-helix at REV1 UBM2 to compound molar ratio of 1:10 by [1H,15N]-HSQC NMR spectral analysis; outline: as §1
[7] = target: T1, DNA repair protein REV1 (Homo sapiens); assay: Inhibition of REV1 in human HeLa cells assessed as reduction in 2.5 J/m2 UV light-induced cyclopyrimidine dimer removal at 150 uM by epi-fluorescence microscopic analysis; format: cell-based
Outline: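 HeLa cells on coverslips given 0 or 2.5 J/m² UVC (254 nm), then DMSO or 150 µM compound. Fixed at time points up to 24 h, denatured in 2 M HCl and stained with anti-CPD (TDM-2). Epifluorescence mean green intensity per DAPI-defined nucleus; two-tailed t-test.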

[8] = target: T1, DNA repair protein REV1 (Homo sapiens); assay: Inhibition of UbPCNA binding to EGFP-tagged REV1 (unknown origin) expressed in human U2OS cells assessed as reduction in cisplatin-induced recruitment of EGFP-REV1 to PCNA foci on chromatin at 150 uM treated after 3.5 hrs cisplatin exposure and measured 6 hrs after post dose by immunostaining based confocal microscopic analysis; format: cell-based
Outline: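 U2OS cells transfected with pEGFP-REV1. Two days later, 33 µM cisplatin for 3.5 h, then released into DMSO or 150 µM compound for 6 h. CSK/Triton pre-extraction, PFA fixation, methanol, PCNA (PC10) immunostain, confocal imaging. Pearson coefficient of PCNA vs REV1 per DAPI-defined nucleus; n=32–37 cells, two-tailed t-test.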

[9] = target: T1, DNA repair protein REV1 (Homo sapiens); assay: Inhibition of REV1 in human WTK1 cells assessed as suppression of 0 to 128 J/m2 UV light-induced HPRT gene mutation by measuring reduction in number of resistant clones at 150 uM dosed Immediately following UVC treatment and measured after 21 hrs
Outline: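 WTK-1 cells cleansed (CHAT, then THC) and conditioned in horse serum; 2×10^6 cells given UVC 0–128 J/m², then DMSO or 150 µM compound for 21 h. Survival plated at 1.6 cells/well (PE0, PE6). After 5 days' expression, 5,000 cells/well in 0.5 µg/mL 6-thioguanine; colonies scored after 11–12 days; mutation frequency normalized to plating efficiency.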

U2OS [10] = assay: Cytotoxicity against human U2OS cells assessed as reduction in colony formation at 75 uM incubated for 24 hrs followed by culture medium replacement with fresh medium and measured after 7 days by crystal violet staining based assay relative to control; format: cell-based
Outline: (§2)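 U2OS cells, 300 per well, settled overnight, then given cisplatin or 4-hydroxycyclophosphamide at the stated final level. After 24 h, compound or DMSO added; medium replaced after another 24 h and cells grown 7 days. Formaldehyde fixation, 0.5% crystal violet staining, colonies of more than ~40 cells counted; triplicates, survival set to 1 for vehicle (saline for cisplatin, DMSO for 4-HC).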

[11] = target: T1, DNA repair protein REV1 (Homo sapiens); assay: (§3) Inhibition of REV1 in human U2OS cells assessed as potentiation of 4-hydroxycyclophosphamide-induced cytotoxicity by measuring reduction in colony formation at 75 uM incubated for 24 hrs after 24 hrs 4-hydroxycyclophosphamide-exposure followed by culture medium replacement with fresh medium and measured after 7 days by crystal violet staining based assay relative to control; format: cell-based; outline: as §2
[12] = target: T1, DNA repair protein REV1 (Homo sapiens); assay: as §3, with “cisplatin-induced” for “4-hydroxycyclophosphamide-induced”, “cisplatin exposure” for “4-hydroxycyclophosphamide-exposure”; format: cell-based; outline: as §2

Compound	Activity (U2OS [1])	IC50 [2] [µM]	solubility [3]	Activity [4]	Activity [5]	Activity [6]	inhibition [7]	inhibition [8]	inhibition [9]	fold change (FC) (U2OS [10])	fold change (FC) [11]	fold change (FC) [12]
Cl.O=C(CCc1cc(I)c(Oc2ccc(O)cc2)c(I)c1)N1CCNCC1	Toxic	9.7	Soluble	Active	Dose-dependent effect	Active						
O=C1CN(C(=O)CCc2cc(I)c(Oc3ccc(O)cc3)c(I)c2)CCN1		3.4	Insoluble	Active			Active	Active	Active	2	10	10
